# Reference: ChEMBL document CHEMBL3352416, “Discovery of carbohybrid-based 2-aminopyrimidine analogues as a new class of rapid-acting antimalarial agents using image-based cytological profiling assay” (J Med Chem, 2014)
# The source made the active and inactive calls. The calls are words filed in the database; no cut-off is given here.
# Legend:
# [1] = Cytotoxicity against human HepG2 cells after 48 hrs by resazurin based assay; type: cell-based
# Summary of the method: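 Cells grown in DMEM with 10% FBS and 1% antibiotic-antimycotic at 37 °C, 5% CO2. Viability read by resazurin reduction. CC50 derived; amphotericin B used as positive cytotoxicity control.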
# [2] = test system: Plasmodium falciparum; experiment: Antimalarial activity against tightly synchronized Plasmodium falciparum K1 assessed as parasite stage accumulation index at schizonts stages at 10 uM treated at 18 hrs post-invasion for continuous duration of 36 hrs by automated image mining based cytological profiling assay; type: functional
# Summary of the method: (§1)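 Tightly synchronized cultures exposed to 10 µM final from 6 hpi (early ring), 18 hpi (late ring) or 30 hpi (mid-trophozoite) for a continuous 36 h. Erythrocytes stained with WGA-AlexaFluor 488, parasite nuclei with DAPI, functional mitochondria with Mitotracker Red CMXRos. Stages (early rings, late rings, trophozoites, schizonts) classified by nuclear spot number and size. Viable parasitaemia and stage accumulation index obtained by automated image analysis.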
# [3] = test system: Plasmodium falciparum; experiment: Antimalarial activity against tightly synchronized Plasmodium falciparum K1 assessed as parasite stage accumulation index at trophozoites stages at 10 uM treated at 30 hrs post-invasion for continuous duration of 36 hrs by automated image mining based cytological profiling assay; type: functional; summary of the method: as §1
# [4] = test system: Plasmodium falciparum; experiment: Antimalarial activity against tightly synchronized Plasmodium falciparum K1 assessed as parasite stage accumulation index at schizonts stages at 10 uM treated at 30 hrs post-invasion for continuous duration of 36 hrs by automated image mining based cytological profiling assay; type: functional; summary of the method: as §1
# [5] = test system: Plasmodium falciparum; experiment: Antimalarial activity against Plasmodium falciparum K1 assessed as reduction in parasite stage accumulation index at 10 uM treated at 42 hrs post-invasion for 24 hrs by automated image mining based cytological profiling assay; type: functional, organism-based
# Summary of the method: (§2)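 Tightly synchronized cultures exposed from the 42 hpi mid-schizont point for 24 h to 10 µM final. Host cells stained with wheat germ agglutinin-AlexaFluor 488, parasite nuclei with DAPI and live-parasite mitochondria with Mitotracker Red CMXRos. Infected and viable parasitaemia and stage proportions quantified by automated image mining. Stage accumulation indices and parasitaemia reduction index derived.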
# [6] = test system: Plasmodium falciparum; experiment: Antimalarial activity against Plasmodium falciparum HB3 assessed as reduction in parasite stage accumulation index at 10 uM treated at 42 hrs post-invasion for 24 hrs by automated image mining based cytological profiling assay; type: functional; summary of the method: as §2
# [7] = test system: Plasmodium falciparum; experiment: Antimalarial activity against Plasmodium falciparum W2 assessed as reduction in parasite stage accumulation index at 10 uM treated at 42 hrs post-invasion for 24 hrs by automated image mining based cytological profiling assay; type: functional, organism-based; summary of the method: as §2
# [8] = test system: Plasmodium falciparum; experiment: Antimalarial activity against Plasmodium falciparum K1 assessed as increase in schizonts parasite stage accumulation index at 10 uM treated at 42 hrs post-invasion for 24 hrs by automated image mining based cytological profiling assay; type: functional, organism-based; summary of the method: as §2
# [9] = test system: Plasmodium falciparum; experiment: Antimalarial activity against Plasmodium falciparum HB3 assessed as increase in schizonts parasite stage accumulation index at 10 uM treated at 42 hrs post-invasion for 24 hrs by automated image mining based cytological profiling assay; type: functional; summary of the method: as §2
# [10] = test system: Plasmodium falciparum; experiment: Antimalarial activity against Plasmodium falciparum W2 assessed as increase in schizonts parasite stage accumulation index at 10 uM treated at 42 hrs post-invasion for 24 hrs by automated image mining based cytological profiling assay; type: functional, organism-based; summary of the method: as §2
# [11] = test system: Plasmodium falciparum; experiment: Antimalarial activity against Plasmodium falciparum K1 assessed as reduction in culture parasitaemia level at 10 uM treated at 42 hrs post-invasion for 24 hrs by automated image mining based cytological profiling assay; type: functional, organism-based; summary of the method: as §2
# [12] = test system: Plasmodium falciparum; experiment: Antimalarial activity against Plasmodium falciparum HB3 assessed as reduction in culture parasitaemia level at 10 uM treated at 42 hrs post-invasion for 24 hrs by automated image mining based cytological profiling assay; type: functional; summary of the method: as §2
# [13] = test system: Plasmodium falciparum; experiment: Antimalarial activity against Plasmodium falciparum W2 assessed as reduction in culture parasitaemia level at 10 uM treated at 42 hrs post-invasion for 24 hrs by automated image mining based cytological profiling assay; type: functional, organism-based; summary of the method: as §2
# [14] = test system: Plasmodium falciparum; experiment: Antimalarial activity against tightly synchronized Plasmodium falciparum HB3 assessed as parasite stage accumulation index at early ring stages at 10 uM treated at 6 hrs post-invasion for continuous duration of 36 hrs by automated image mining based cytological profiling assay; type: functional
# [15] = test system: Plasmodium falciparum; experiment: Antimalarial activity against tightly synchronized Plasmodium falciparum HB3 assessed as parasite stage accumulation index at late ring stages at 10 uM treated at 6 hrs post-invasion for continuous duration of 36 hrs by automated image mining based cytological profiling assay; type: functional; summary of the method: as §1
# [16] = test system: Plasmodium falciparum; experiment: Antimalarial activity against tightly synchronized Plasmodium falciparum HB3 assessed as parasite stage accumulation index at trophozoites stages at 10 uM treated at 6 hrs post-invasion for continuous duration of 36 hrs by automated image mining based cytological profiling assay; type: functional; summary of the method: as §1
# [17] = test system: Plasmodium falciparum; experiment: Antimalarial activity against tightly synchronized Plasmodium falciparum HB3 assessed as parasite stage accumulation index at schizonts stages at 10 uM treated at 6 hrs post-invasion for continuous duration of 36 hrs by automated image mining based cytological profiling assay; type: functional; summary of the method: as §1
# [18] = test system: Plasmodium falciparum; experiment: Antimalarial activity against tightly synchronized Plasmodium falciparum HB3 assessed as parasite stage accumulation index at late ring stages at 10 uM treated at 18 hrs post-invasion for continuous duration of 36 hrs by automated image mining based cytological profiling assay; type: functional; summary of the method: as §1
# [19] = test system: Plasmodium falciparum; experiment: Antimalarial activity against tightly synchronized Plasmodium falciparum HB3 assessed as parasite stage accumulation index at trophozoites stages at 10 uM treated at 18 hrs post-invasion for continuous duration of 36 hrs by automated image mining based cytological profiling assay; type: functional; summary of the method: as §1
# [20] = test system: Plasmodium falciparum; experiment: Antimalarial activity against tightly synchronized Plasmodium falciparum HB3 assessed as parasite stage accumulation index at schizonts stages at 10 uM treated at 18 hrs post-invasion for continuous duration of 36 hrs by automated image mining based cytological profiling assay; type: functional; summary of the method: as §1
# [21] = test system: Plasmodium falciparum; experiment: Antimalarial activity against tightly synchronized Plasmodium falciparum HB3 assessed as parasite stage accumulation index at trophozoites stages at 10 uM treated at 30 hrs post-invasion for continuous duration of 36 hrs by automated image mining based cytological profiling assay; type: functional
# [22] = test system: Plasmodium falciparum; experiment: Antimalarial activity against tightly synchronized Plasmodium falciparum HB3 assessed as parasite stage accumulation index at schizonts stages at 10 uM treated at 30 hrs post-invasion for continuous duration of 36 hrs by automated image mining based cytological profiling assay; type: functional
# [23] = test system: Plasmodium falciparum; experiment: Antimalarial activity against tightly synchronized Plasmodium falciparum W2 assessed as parasite stage accumulation index at early ring stages at 10 uM treated at 6 hrs post-invasion for continuous duration of 36 hrs by automated image mining based cytological profiling assay; type: functional; summary of the method: as §1
# [24] = test system: Plasmodium falciparum; experiment: Antimalarial activity against tightly synchronized Plasmodium falciparum W2 assessed as parasite stage accumulation index at late ring stages at 10 uM treated at 6 hrs post-invasion for continuous duration of 36 hrs by automated image mining based cytological profiling assay; type: functional
# [25] = test system: Plasmodium falciparum; experiment: Antimalarial activity against tightly synchronized Plasmodium falciparum W2 assessed as parasite stage accumulation index at trophozoites stages at 10 uM treated at 6 hrs post-invasion for continuous duration of 36 hrs by automated image mining based cytological profiling assay; type: functional
# [26] = test system: Plasmodium falciparum; experiment: Antimalarial activity against tightly synchronized Plasmodium falciparum W2 assessed as parasite stage accumulation index at schizonts stages at 10 uM treated at 6 hrs post-invasion for continuous duration of 36 hrs by automated image mining based cytological profiling assay; type: functional; summary of the method: as §1
# [27] = test system: Plasmodium falciparum; experiment: Antimalarial activity against tightly synchronized Plasmodium falciparum W2 assessed as parasite stage accumulation index at late ring stages at 10 uM treated at 18 hrs post-invasion for continuous duration of 36 hrs by automated image mining based cytological profiling assay; type: functional; summary of the method: as §1
# [28] = test system: Plasmodium falciparum; experiment: Antimalarial activity against tightly synchronized Plasmodium falciparum W2 assessed as parasite stage accumulation index at trophozoites stages at 10 uM treated at 18 hrs post-invasion for continuous duration of 36 hrs by automated image mining based cytological profiling assay; type: functional
# [29] = test system: Plasmodium falciparum; experiment: Antimalarial activity against tightly synchronized Plasmodium falciparum W2 assessed as parasite stage accumulation index at schizonts stages at 10 uM treated at 18 hrs post-invasion for continuous duration of 36 hrs by automated image mining based cytological profiling assay; type: functional
# [30] = test system: Plasmodium falciparum; experiment: Antimalarial activity against tightly synchronized Plasmodium falciparum W2 assessed as parasite stage accumulation index at trophozoites stages at 10 uM treated at 30 hrs post-invasion for continuous duration of 36 hrs by automated image mining based cytological profiling assay; type: functional; summary of the method: as §1
# [31] = test system: Plasmodium falciparum; experiment: Antimalarial activity against tightly synchronized Plasmodium falciparum W2 assessed as parasite stage accumulation index at schizonts stages at 10 uM treated at 30 hrs post-invasion for continuous duration of 36 hrs by automated image mining based cytological profiling assay; type: functional
# [32] = test system: Plasmodium falciparum; experiment: Antimalarial activity against tightly synchronized Plasmodium falciparum K1 assessed as parasite stage accumulation index at early ring stages at 10 uM treated at 6 hrs post-invasion for continuous duration of 36 hrs by automated image mining based cytological profiling assay; type: functional; summary of the method: as §1
# [33] = test system: Plasmodium falciparum; experiment: Antimalarial activity against tightly synchronized Plasmodium falciparum K1 assessed as parasite stage accumulation index at late ring stages at 10 uM treated at 6 hrs post-invasion for continuous duration of 36 hrs by automated image mining based cytological profiling assay; type: functional
# [34] = test system: Plasmodium falciparum; experiment: Antimalarial activity against tightly synchronized Plasmodium falciparum K1 assessed as parasite stage accumulation index at trophozoites stages at 10 uM treated at 6 hrs post-invasion for continuous duration of 36 hrs by automated image mining based cytological profiling assay; type: functional
# [35] = test system: Plasmodium falciparum; experiment: Antimalarial activity against tightly synchronized Plasmodium falciparum K1 assessed as parasite stage accumulation index at schizonts stages at 10 uM treated at 6 hrs post-invasion for continuous duration of 36 hrs by automated image mining based cytological profiling assay; type: functional; summary of the method: as §1
# [36] = test system: Plasmodium falciparum; experiment: Antimalarial activity against tightly synchronized Plasmodium falciparum K1 assessed as parasite stage accumulation index at late ring stages at 10 uM treated at 18 hrs post-invasion for continuous duration of 36 hrs by automated image mining based cytological profiling assay; type: functional; summary of the method: as §1
# [37] = test system: Plasmodium falciparum; experiment: Antimalarial activity against tightly synchronized Plasmodium falciparum K1 assessed as parasite stage accumulation index at trophozoites stages at 10 uM treated at 18 hrs post-invasion for continuous duration of 36 hrs by automated image mining based cytological profiling assay; type: functional; summary of the method: as §1
structure (smiles),measurement,setting,value
C[C@@H]1[C@H](O)[C@@H](C)/C=C/C=C/C=C/C=C/C=C/C=C/C=C/[C@H](O[C@@H]2O[C@H](C)[C@@H](O)[C@H](N)[C@@H]2O)C[C@@H]2O[C@](O)(C[C@@H](O)C[C@@H](O)[C@H](O)CC[C@@H](O)C[C@@H](O)CC(=O)O[C@H]1C)C[C@H](O)[C@H]2C(=O)O [AMPHOTERICIN B],CC50 at 48 h,[1],40 µM
CC(=O)N[C@@H]1[C@@H](O)[C@H](O)[C@@H](CO)O[C@H]1O [N-ACETYLGLUCOSAMINE],Activity,[2],0.64
same,Activity,[3],0.96
same,Activity,[4],1.04
same,inhibition,[5],Active
same,inhibition,[6],Active
same,inhibition,[7],Active
same,inhibition,[8],inactive
same,inhibition,[9],inactive
same,inhibition,[10],inactive
same,inhibition,[11],Active
same,inhibition,[12],Active
same,inhibition,[13],Active
same,Activity,[14],1.4
same,Activity,[15],2.14
same,Activity,[16],0.78
same,Activity,[17],0.29
same,Activity,[18],1
same,Activity,[19],1.06
same,Activity,[20],0.51
same,Activity,[21],0.87
same,Activity,[22],0.7
same,Activity,[23],1.52
same,Activity,[24],0.88
same,Activity,[25],0.92
same,Activity,[26],0.54
same,Activity,[27],0.83
same,Activity,[28],1.12
same,Activity,[29],1.08
same,Activity,[30],0.34
same,Activity,[31],1.4
same,Activity,[32],1.33
same,Activity,[33],1.32
same,Activity,[34],0.8
same,Activity,[35],0.66
same,Activity,[36],0.86
same,Activity,[37],1.18
